# Screening results: PubChem, several laboratories
# An excerpt weighted towards active compounds, which were near 2.1% of everything screened.
# m-calpain inh – inhibitors of pig calpain II; purified calpain II, fluorogenic peptide substrate, 30 min; inhibition, % at 16 µM; 220,000 compounds, 0.37% hits;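 active means inhibition above about 50%, limit read from the data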
# Wee1 degr inh – inhibitors of human Wee1 degradation; reporter increase, % at 5 µM; P30291; HeLa Luc-Wee1K328M stability, luciferase luminescence; 100% = proteasome inhibitor MG132 effect; 220,000 compounds, 1.2% hits;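 active means activation above the mean of all tested compounds plus 3 SD, set per screening run, cut at about 8.8% in these data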;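 further: cells exposed to compound for 20 h before luminescence read; 0% = DMSO alone and 100% = MG132 at 30 µM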
# Target sequence (P30291 whole entry K328M): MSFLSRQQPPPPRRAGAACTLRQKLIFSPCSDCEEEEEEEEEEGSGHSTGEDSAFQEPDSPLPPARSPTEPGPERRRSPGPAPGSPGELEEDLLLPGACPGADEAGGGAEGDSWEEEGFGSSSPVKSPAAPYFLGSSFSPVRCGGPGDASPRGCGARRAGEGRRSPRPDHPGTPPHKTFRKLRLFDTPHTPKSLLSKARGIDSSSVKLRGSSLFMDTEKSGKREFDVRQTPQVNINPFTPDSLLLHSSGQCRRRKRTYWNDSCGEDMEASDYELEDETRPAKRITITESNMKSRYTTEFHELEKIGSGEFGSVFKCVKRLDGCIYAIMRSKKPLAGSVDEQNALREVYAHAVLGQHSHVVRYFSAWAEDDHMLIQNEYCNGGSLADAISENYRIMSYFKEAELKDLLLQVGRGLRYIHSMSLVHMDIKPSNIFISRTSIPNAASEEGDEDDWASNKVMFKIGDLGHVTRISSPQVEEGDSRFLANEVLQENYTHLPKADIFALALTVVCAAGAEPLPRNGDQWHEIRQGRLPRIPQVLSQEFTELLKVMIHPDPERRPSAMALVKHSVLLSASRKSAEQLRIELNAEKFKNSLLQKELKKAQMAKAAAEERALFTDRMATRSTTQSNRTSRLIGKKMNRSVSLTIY
# TNF death inh – inhibitors of TNF-alpha induced necroptosis in Jurkat FADD-/- cells. 220,000 compounds, 0.068% hits. activation (protection from cell death), % at 10 µM. Jurkat FADD-/- TNF necroptosis rescue, ATP luminescence, 24 h; 0 = TNF only, 100 = no-TNF cells. AID 463075;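 active means activation, meaning protection from cell death, of at least 50% relative to plate controls; inactive means activation below 50%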;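 further: necroptosis triggered by 40 ng/mL TNF-alpha added together with compound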
# Pf gametocyte – kills late stage P. falciparum gametocytes | P. falciparum stage V gametocytes, ATP luminescence, 24 h | inhibition, % at 10.9 µM | 150,000 compounds, 0.065% hits | AID 743093;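 active means inhibition above the mean plus 3 SD of compounds within the control limits, set per campaign, cut at about 38% in these data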;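 further: 0% = DMSO wells and 100% = medium only without gametocytes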
# L929 necroptosis – blocks zVAD induced death of L929 cells; 220,000 compounds, 0.38% hits; viability rescue, % at 10 µM; L929 zVAD necroptosis rescue, ATP luminescence, 24 h; with zVAD 60 µM;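 active means activation, scaled between plate controls, above about 75%, limit read from the data; inactive means activation under that limit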;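 further: 0% = zVAD with DMSO and 100% = DMSO alone without zVAD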
# RBBP9 inh – inhibitors of human serine hydrolase RBBP9. O75884. recombinant RBBP9, FP-Rh probe fluorescence polarization. inhibition, % at 7.94 µM. 220,000 compounds, 0.2% hits;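 active means inhibition above the campaign mean of all tested compounds plus 3 SD, cut at about 14% in these data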;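 further: plate controls were DMSO wells with RBBP9 for no effect and wells lacking RBBP9 protein for full effect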
#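 Test system: recombinant human RBBP9; Timing: 30 min then 45 min, 25 °C; Detection: fluorescence polarization; Control set: RBBP9 with DMSO as uninhibited control, no-protein wells as full inhibition; Compound dosing: one concentration, 7.94 µM nominal, 0.794% DMSO; Probe or stimulus: FP-Rh activity-based probe, 375 nM before mixing.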
# Wee1 stab conf – confirmation of human Wee1 degradation inhibitors. shares compounds with Wee1 degr inh. activation, % at 5 µM. HeLa Luc-Wee1K328M degradation, luminescence; vehicle 0%, proteasome-blocked wells 100%. 1,100 compounds, 4% hits; in the data active means activation above about 8.9%
# The depositor's hits bear a star; i = inactive; . = no result shown.
SMILES,m-calpain inh,Wee1 degr inh,TNF death inh,Pf gametocyte,L929 necroptosis,RBBP9 inh,Wee1 stab conf
O=C(NCc1ccccn1)C1CCN(Cc2cnn(-c3ccccc3)c2-n2cccc2)CC1,-27,-2,1,2,3,-11,.
COC(=O)c1c(NC(NC(C)=O)C(Cl)(Cl)Cl)sc2c1CCCC2 (stereo not drawn),55*,14*,1,.,2,-6,4
Cc1ccc(NC(=O)CCn2c(=S)oc3ccccc32)cc1,18,2,0,19,-1,-9,.
CCOC(=O)CC(Nc1nc(N2CCOCC2)nc(N2CCOCC2)n1)c1ccccc1Cl (stereo not drawn),4,4,0,2,0,-6,.
CCn1c(N2CCN(S(=O)(=O)c3ccc(Cl)cc3)CC2)nc2ccccc21,28,26*,1,-1,-1,4,0
CC(=O)Nc1ccc2nc3ccccc3nc2c1,11,24*,0,-12,2,0,-1
CN(C)c1ccc(/C=C/c2nnnn2-c2ccccc2)cc1,-130,12*,3,-26,0,-5,4
C#CCOCCOCCOCCNc1nc(N2CCN(C(=O)C([C@@H](C)CC)n3cc(C(N)Cc4ccc(O)cc4)nn3)CC2)nc(N2CCN(C(=O)[C@H](CCC(=O)O)n3cc(C(N)[C@H](C)CC)nn3)CC2)n1 (stereo partly drawn),-6,-2,1,6,0,2,.
Cc1nnc(SCC(=O)N(C)C2CCS(=O)(=O)C2)n1Cc1ccccc1 (stereo not drawn),-28,-3,0,13,11,-1,.
O=c1[nH]c(CSc2nc3ccccc3s2)nc2cc(Cl)ccc12,-30,0,0,5,0,-16,.
CCOC(=O)CSc1nnc(CNC(=O)c2ccccc2OC)n1-c1ccc(OC)cc1,8,12*,-3,.,0,-6,-4
COc1ccc2cc(C(N)=O)c(=Nc3ccccc3)oc2c1,5,11*,0,-18,38,-4,5
COc1ccc(Nc2nc(Cl)nc(Nc3ccc(OC)cc3)n2)cc1,-17,13*,2,.,28,-9,2
CC1(C)Cc2c(C#N)c(NCCN3CCOCC3)nc(-c3ccco3)c2CO1,-51,3,2,5,0,-10,.
Cc1ccc(/C=N/NC(=O)c2ccc3c(c2)OCCO3)s1,18,12*,-12,14,0,-10,11*
COc1ccc(NC(=O)CS(=O)CC(=O)NC2CCCc3ccccc32)cc1 (stereo not drawn),-6,1,0,.,1,-1,.
CCN(CC)S(=O)(=O)c1cc(C(=O)N(C)CC(=O)Nc2ccc(Cl)cc2)ccc1Cl,-6,12*,5,-8,1,1,0
CC(C)(CNC(=O)C1CCCC1)CNC(=O)C1CCCC1,-9,11*,0,.,0,2,2
Cn1c(-c2ccc(N)cc2)nc2ccccc21,-104,-2,-7,.,0,-4,.
Cc1ccccc1OCc1csc(N)n1,-21,16*,0,8,2,-5,-1
CC(C)(C)NC(=O)COC(=O)Cc1ccc(Cl)cc1,-7,-2,1,.,0,1,.
CC(C)c1nc2oc3c(N(C)CCO)ncnc3c2c2c1CCC2,-24,-1,0,18,1,-11,.
C/C(=N\NC(=O)c1ccccc1)c1ccc(NC(=O)c2cccs2)cc1,30,13*,2,-17,0,-8,1
Cc1c(NC(=S)NC(C)(C)C)c(=O)n(-c2ccccc2)n1C,-25,14*,1,.,2,-4,-2
COc1ccc(-n2nc3cc(C)c(NC(C)=O)cc3n2)cc1,i,12*,-1,-9,13,-6,-4
SMILES,m-calpain inh,Wee1 degr inh,TNF death inh,Pf gametocyte,L929 necroptosis,RBBP9 inh,Wee1 stab conf
CC(=O)Nc1ccc2nc(-c3cccs3)[nH]c2c1,i,16*,-3,.,3,-6,-1
O=S(=O)(c1ccc(S(=O)(=O)N(Cc2ccco2)Cc2ccccc2Cl)cc1)N1CCCC1,36,27*,-1,.,1,-12,2
COc1ccccc1N1CCN(CC(O)COc2ccc3c(C)cc(=O)oc3c2)CC1 (stereo not drawn),-27,17*,1,.,1,9,0
C#CCNC(=O)C1=C[C@H](c2ccc(C(F)(F)F)cc2)[C@@H](CCCO)[C@H](OCC)O1,16,0,-1,19,0,2,.
Cc1ccc2c(CSc3nnc(C4CC4)n3N)cc(=O)oc2c1C,3,12*,-4,13,0,-7,2
CCCCOc1nc(N2CCOCC2)nc(C)c1[N+](=O)[O-],7,1,-1,2,0,-5,.
COc1ccc(NC(=O)CN2CCC(NC(=O)C3CCCCC3)CC2)cc1,-4,15*,2,-19,1,-8,1
COc1ccc(-c2oc3ccc(-c4cc(OC)c(OC)c(OC)c4)cc3c2C#Cc2ccccn2)cc1,.,.,.,-2,.,.,.
COc1ccc(NC(=O)COc2ccc(C(=O)NC3CCCc4ccccc43)cc2OC)cc1 (stereo not drawn),29,16*,1,-26,3,-1,3
Cn1c(SCC2CCCO2)nnc1-c1ccc([N+](=O)[O-])cc1 (stereo not drawn),-9,13*,1,17,0,-4,5
COc1cccc(NC(=O)Nc2ccncc2)c1,19,-2,0,9,0,-6,.
Nc1ccccc1NC1CCCCC1,25,0,-2,7,2,0,.
CC1(C)Cc2c(C#N)c(NCCO)nc(-c3ccco3)c2CO1,-226,18*,-2,-10,1,2,1
Cc1onc(-c2ccccc2)c1C(=O)N1CCN(C)CC1,13,17*,0,.,0,-4,-1
Cc1ccc(S(=O)(=O)N2CCOCC2)cc1C(=O)N(C)CCOc1ccc(Cl)cc1,20,12*,0,.,0,-10,0
CCOC(=O)C1(CC2CCCCO2)CCN(S(=O)(=O)c2ccsc2)CC1 (stereo not drawn),3,-3,1,-42,10,-5,.
CCN1CCc2nc(NC(=O)C(c3ccccc3)c3ccccc3)sc2C1,-128,11*,3,.,0,2,0
CC(C)(C)c1cc(CP(=O)(c2ccccc2)c2ccccc2)cc(C(C)(C)C)c1O,.,.,.,11,.,.,.
CC(=O)c1ccc(N=Nc2ccc(N(C)C)cc2)cc1,-13,5,-2,36,1,3,.
